Measurements published in ChEMBL document CHEMBL1681705, “Optimisation of ITK inhibitors through successive iterative design cycles” (Bioorg Med Chem Lett, 2011).

Key:
[1] = target: Interleukin-1 receptor-associated kinase 1 (Homo sapiens) (UniProt P51617); experiment: Inhibition of IRAK1 at 1 uM
How it was run: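 Single-point profiling in a panel of 108 kinases. Each selected inhibitor was tested at two concentrations, 0.1 and 1.0 micromolar. Values are reported as inhibition at each concentration.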

[2] = target: Insulin receptor (Homo sapiens) (UniProt P06213); experiment: Inhibition of IR at 1 uM; values are per cent of control
[3] = target: Tyrosine-protein kinase Fer (Homo sapiens) (UniProt P16591); experiment: Inhibition of Fer at 1 uM; values are per cent of control
[4] = target: Dual specificity mitogen-activated protein kinase kinase 1 (Homo sapiens) (UniProt Q02750); experiment: Inhibition of MEK1 at 1 uM; values are per cent of control
[5] = target: MAP kinase-interacting serine/threonine-protein kinase 2 (Homo sapiens) (UniProt Q9HBH9); experiment: Inhibition of Mnk2 at 1 uM; values are per cent of control
[6] = target: T1, Serine/threonine-protein kinase Nek2 (Homo sapiens) (UniProt P51955); experiment: Inhibition of NEK2 at 1 uM; values are per cent of control
T1 sequence (whole entry): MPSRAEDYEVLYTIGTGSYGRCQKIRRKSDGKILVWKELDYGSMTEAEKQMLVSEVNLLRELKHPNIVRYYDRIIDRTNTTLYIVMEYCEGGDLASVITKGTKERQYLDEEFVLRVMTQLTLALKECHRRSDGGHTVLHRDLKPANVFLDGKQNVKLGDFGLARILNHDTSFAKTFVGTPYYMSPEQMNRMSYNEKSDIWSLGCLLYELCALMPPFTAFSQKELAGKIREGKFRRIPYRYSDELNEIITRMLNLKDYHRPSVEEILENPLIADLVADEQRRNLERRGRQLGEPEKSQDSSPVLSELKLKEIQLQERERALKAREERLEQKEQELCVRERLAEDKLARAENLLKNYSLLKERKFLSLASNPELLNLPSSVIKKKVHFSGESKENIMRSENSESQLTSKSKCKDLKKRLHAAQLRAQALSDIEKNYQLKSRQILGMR

[7] = target: Serine/threonine-protein kinase PLK2 (Homo sapiens) (UniProt Q9NYY3); experiment: Inhibition of Snk at 0.1 uM; values are per cent of control
[8] = target: Mast/stem cell growth factor receptor Kit (Homo sapiens) (UniProt P10721); experiment: Inhibition of c-Kit at 1 uM; values are per cent of control
[9] = target: Ephrin type-A receptor 5 (Homo sapiens) (UniProt P54756); experiment: Inhibition of EphA5 at 1 uM; values are per cent of control
[10] = target: Myosin light chain kinase, smooth muscle (Homo sapiens) (UniProt Q15746); experiment: Inhibition of MLCK at 0.1 uM; values are per cent of control
[11] = target: T2, Interleukin-1 receptor-associated kinase 4 (Homo sapiens) (UniProt Q9NWZ3); experiment: Inhibition of IRAK4 at 0.1 uM; values are per cent of control
T2 sequence (whole entry): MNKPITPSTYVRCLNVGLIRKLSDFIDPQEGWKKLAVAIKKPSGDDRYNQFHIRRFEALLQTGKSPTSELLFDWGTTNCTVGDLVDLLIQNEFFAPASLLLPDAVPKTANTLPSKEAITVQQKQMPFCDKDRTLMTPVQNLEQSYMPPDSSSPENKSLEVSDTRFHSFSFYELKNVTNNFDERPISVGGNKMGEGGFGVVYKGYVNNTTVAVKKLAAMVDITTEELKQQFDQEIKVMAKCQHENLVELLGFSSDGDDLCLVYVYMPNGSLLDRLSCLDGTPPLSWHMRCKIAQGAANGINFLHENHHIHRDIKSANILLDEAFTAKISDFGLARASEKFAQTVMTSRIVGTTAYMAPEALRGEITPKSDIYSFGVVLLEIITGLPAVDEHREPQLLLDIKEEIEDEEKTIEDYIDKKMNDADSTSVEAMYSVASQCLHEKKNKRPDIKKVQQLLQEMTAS

[12] = target: Mitogen-activated protein kinase 1 (Homo sapiens) (UniProt P28482); experiment: Inhibition of MAPK1 at 0.1 uM; values are per cent of control
[13] = target: Protein kinase C alpha type (Homo sapiens) (UniProt P17252); experiment: Inhibition of PKCalpha at 1 uM; values are per cent of control
[14] = target: RAC-alpha serine/threonine-protein kinase (Homo sapiens) (UniProt P31749); experiment: Inhibition of PKBalpha at 0.1 uM; values are per cent of control
[15] = target: Platelet-derived growth factor receptor beta (Homo sapiens) (UniProt P09619); experiment: Inhibition of PDGFRbeta at 0.1 uM; values are per cent of control
[16] = target: T3, Protein kinase C epsilon type (Homo sapiens) (UniProt Q02156); experiment: Inhibition of PKCepsilon at 0.1 uM; values are per cent of control
T3 sequence (whole entry): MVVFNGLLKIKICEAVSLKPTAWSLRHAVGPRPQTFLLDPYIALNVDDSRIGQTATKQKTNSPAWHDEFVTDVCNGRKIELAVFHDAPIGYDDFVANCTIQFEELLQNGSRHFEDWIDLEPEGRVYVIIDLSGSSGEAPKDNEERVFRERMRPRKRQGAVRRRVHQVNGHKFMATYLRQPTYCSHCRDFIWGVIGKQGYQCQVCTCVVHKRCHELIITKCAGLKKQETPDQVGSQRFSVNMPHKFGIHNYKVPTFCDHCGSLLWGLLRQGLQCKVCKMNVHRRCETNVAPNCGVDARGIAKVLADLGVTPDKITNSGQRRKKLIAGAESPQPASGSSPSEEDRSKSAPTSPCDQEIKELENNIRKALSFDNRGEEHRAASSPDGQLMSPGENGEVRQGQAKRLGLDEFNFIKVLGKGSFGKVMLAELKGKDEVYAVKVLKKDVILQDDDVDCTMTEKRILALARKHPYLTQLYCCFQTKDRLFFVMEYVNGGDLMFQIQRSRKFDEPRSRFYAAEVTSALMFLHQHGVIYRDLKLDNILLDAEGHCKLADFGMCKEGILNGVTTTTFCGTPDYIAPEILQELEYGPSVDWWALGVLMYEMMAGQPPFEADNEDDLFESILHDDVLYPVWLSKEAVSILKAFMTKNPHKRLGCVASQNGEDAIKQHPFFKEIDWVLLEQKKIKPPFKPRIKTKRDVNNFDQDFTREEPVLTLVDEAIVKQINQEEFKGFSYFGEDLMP

Ephrin type-A receptor 5 (Homo sapiens), sequence (P54756 whole entry): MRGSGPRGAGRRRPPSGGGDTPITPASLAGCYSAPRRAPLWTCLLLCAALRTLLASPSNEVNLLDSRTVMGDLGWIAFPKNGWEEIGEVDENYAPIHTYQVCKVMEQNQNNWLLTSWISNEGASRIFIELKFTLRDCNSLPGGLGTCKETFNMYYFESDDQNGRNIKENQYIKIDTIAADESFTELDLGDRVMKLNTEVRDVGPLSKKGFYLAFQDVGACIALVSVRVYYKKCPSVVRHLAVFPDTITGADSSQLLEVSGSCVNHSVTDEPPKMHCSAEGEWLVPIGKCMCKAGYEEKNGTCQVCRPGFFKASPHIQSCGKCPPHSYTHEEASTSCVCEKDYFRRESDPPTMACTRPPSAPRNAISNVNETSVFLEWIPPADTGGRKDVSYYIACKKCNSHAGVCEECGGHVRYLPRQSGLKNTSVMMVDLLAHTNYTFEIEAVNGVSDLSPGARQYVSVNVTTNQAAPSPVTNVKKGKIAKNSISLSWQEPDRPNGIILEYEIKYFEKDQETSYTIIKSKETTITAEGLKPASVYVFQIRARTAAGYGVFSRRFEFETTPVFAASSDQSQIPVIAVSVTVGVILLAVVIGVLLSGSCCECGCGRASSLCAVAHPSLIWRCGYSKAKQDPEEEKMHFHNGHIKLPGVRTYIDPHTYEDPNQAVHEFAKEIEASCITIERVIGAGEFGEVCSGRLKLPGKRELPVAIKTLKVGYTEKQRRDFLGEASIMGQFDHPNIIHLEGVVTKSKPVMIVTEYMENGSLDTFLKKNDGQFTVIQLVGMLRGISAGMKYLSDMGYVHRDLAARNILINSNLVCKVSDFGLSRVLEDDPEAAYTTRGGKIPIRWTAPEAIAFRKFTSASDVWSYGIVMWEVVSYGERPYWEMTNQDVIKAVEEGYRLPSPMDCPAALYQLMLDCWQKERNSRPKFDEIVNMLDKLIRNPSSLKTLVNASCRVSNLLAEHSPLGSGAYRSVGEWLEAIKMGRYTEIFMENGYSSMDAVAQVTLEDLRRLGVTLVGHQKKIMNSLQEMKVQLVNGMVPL
MAP kinase-interacting serine/threonine-protein kinase 2 (Homo sapiens), sequence (Q9HBH9 whole entry, looked up): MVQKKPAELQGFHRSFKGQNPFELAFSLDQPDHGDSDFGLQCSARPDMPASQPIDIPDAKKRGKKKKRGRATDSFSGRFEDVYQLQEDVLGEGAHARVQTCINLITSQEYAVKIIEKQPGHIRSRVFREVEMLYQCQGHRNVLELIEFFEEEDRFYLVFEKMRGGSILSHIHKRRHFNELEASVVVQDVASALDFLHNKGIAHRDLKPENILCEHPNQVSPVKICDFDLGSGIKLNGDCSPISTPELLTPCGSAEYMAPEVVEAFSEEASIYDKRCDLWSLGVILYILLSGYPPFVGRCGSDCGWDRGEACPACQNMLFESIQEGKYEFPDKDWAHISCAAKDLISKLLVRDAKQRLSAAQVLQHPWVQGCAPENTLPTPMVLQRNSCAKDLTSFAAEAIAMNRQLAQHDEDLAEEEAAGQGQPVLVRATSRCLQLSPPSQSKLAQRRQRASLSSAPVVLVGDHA
Serine/threonine-protein kinase PLK2 (Homo sapiens), sequence (Q9NYY3 whole entry, looked up): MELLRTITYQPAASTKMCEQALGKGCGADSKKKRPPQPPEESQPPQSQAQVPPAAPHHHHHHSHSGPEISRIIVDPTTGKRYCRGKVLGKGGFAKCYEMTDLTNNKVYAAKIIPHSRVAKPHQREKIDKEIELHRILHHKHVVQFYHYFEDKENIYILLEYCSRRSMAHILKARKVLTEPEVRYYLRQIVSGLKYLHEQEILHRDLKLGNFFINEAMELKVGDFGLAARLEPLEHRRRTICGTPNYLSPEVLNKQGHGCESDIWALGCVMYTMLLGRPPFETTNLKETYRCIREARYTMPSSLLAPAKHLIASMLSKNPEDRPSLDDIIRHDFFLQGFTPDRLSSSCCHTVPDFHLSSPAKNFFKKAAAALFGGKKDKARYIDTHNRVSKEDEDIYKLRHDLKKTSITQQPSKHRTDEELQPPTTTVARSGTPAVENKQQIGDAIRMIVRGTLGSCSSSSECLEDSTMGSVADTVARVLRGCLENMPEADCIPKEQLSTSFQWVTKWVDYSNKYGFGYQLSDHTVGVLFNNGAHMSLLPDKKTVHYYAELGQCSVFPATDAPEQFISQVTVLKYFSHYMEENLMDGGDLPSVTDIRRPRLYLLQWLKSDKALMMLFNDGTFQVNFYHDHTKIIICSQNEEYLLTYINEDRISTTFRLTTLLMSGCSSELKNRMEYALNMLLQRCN
Dual specificity mitogen-activated protein kinase kinase 1 (Homo sapiens), sequence (Q02750 whole entry): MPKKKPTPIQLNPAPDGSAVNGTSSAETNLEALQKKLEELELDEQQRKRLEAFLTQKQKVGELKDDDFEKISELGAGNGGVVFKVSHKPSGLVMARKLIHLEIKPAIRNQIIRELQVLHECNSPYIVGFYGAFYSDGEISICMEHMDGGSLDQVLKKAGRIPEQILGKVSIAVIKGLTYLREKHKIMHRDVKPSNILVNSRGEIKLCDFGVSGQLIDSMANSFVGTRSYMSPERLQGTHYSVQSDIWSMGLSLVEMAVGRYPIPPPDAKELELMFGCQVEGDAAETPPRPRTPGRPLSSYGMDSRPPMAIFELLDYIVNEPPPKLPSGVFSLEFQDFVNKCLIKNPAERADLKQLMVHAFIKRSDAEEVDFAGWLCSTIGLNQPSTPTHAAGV
Insulin receptor (Homo sapiens), sequence (P06213 28-758 limits assumed): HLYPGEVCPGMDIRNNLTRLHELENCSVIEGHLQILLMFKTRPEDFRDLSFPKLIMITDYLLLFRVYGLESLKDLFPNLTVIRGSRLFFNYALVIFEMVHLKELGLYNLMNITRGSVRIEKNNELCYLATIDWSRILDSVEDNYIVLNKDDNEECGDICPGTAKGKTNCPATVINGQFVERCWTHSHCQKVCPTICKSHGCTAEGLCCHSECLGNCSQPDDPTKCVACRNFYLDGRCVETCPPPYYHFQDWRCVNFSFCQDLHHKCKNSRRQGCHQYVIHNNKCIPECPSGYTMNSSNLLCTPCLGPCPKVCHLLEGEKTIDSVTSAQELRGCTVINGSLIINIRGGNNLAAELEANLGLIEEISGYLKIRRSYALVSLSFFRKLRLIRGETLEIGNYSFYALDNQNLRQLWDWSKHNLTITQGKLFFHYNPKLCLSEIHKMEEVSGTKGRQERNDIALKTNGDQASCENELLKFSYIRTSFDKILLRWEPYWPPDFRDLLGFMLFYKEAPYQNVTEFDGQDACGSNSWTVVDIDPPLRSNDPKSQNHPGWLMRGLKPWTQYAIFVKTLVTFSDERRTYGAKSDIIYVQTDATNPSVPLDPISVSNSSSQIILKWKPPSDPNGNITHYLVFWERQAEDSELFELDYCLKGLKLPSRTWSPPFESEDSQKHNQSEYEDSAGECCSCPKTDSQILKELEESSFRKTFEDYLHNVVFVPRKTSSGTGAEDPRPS
Insulin receptor (Homo sapiens), sequence (P06213 763-1382 limits assumed): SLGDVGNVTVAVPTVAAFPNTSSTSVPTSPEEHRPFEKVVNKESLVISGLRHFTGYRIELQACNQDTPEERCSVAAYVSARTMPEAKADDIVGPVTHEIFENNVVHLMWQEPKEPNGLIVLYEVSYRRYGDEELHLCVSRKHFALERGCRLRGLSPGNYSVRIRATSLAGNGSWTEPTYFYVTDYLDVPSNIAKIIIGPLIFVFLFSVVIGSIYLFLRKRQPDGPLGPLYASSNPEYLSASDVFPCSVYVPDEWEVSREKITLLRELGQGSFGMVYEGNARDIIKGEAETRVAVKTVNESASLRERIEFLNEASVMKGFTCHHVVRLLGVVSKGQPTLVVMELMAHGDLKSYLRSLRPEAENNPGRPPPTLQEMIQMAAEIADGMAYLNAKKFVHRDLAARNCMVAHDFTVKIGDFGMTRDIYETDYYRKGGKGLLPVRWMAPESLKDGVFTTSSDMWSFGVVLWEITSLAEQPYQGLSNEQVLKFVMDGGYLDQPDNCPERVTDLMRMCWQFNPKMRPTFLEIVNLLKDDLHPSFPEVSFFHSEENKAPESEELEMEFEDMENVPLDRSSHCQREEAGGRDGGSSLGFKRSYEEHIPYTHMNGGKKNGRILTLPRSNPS
Mitogen-activated protein kinase 1 (Homo sapiens), sequence (P28482 whole entry): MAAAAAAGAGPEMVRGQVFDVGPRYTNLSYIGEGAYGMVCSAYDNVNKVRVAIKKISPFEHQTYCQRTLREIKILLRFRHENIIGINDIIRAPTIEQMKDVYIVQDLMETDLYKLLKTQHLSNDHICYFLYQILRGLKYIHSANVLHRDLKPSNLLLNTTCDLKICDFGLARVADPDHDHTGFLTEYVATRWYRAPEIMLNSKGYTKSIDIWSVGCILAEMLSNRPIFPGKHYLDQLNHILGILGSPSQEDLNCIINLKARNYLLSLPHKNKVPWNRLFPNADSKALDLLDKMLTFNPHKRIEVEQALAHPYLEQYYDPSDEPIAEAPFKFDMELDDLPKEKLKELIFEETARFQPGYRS

Row | inhibition [1] | residual activity [2] | residual activity [3] | residual activity [4] | residual activity [5] | residual activity [6] | residual activity [7] | residual activity [8] | residual activity [9] | residual activity [10] | residual activity [11] | residual activity [12] | residual activity [13] | residual activity [14] | residual activity [15] | residual activity [16] | Compound
1 | 9% | 60% | 3% | 87% | 44% | 68% | 78% | 122% | 22% | 89% | 25% | 88% | 36% | 96% | 82% | 86% | Cc1ccc2cc(-c3n[nH]c4ccc(NC5CCN(Cc6ccccc6)CC5)cc34)[nH]c2c1
2 | 7% | 66% | 2% | 13% | 14% | 36% | 90% | 69% | 50% | 86% | 6% | 85% | 27% | 95% | 85% | 30% | Cc1ccc2cc(-c3n[nH]c4ccc(NC5CCNC5)cc34)[nH]c2c1 (configuration not stated)
